Data taken from ChEMBL document CHEMBL4043120 (Bioorg Med Chem, 2017).
Active and inactive are the calls of the source. The rule behind the calls is not given here.

Key:
[1] = biological target: T1, Histone-lysine N-methyltransferase EHMT2 (Homo sapiens) (UniProt Q96KQ7); test: (§1) Inhibition of EHMT2 (unknown origin) preincubated for 15 mins followed by SAM and biotinylated H3K9 peptide addition measured after 30 mins by TR-FRET assay
T1 sequence (whole entry): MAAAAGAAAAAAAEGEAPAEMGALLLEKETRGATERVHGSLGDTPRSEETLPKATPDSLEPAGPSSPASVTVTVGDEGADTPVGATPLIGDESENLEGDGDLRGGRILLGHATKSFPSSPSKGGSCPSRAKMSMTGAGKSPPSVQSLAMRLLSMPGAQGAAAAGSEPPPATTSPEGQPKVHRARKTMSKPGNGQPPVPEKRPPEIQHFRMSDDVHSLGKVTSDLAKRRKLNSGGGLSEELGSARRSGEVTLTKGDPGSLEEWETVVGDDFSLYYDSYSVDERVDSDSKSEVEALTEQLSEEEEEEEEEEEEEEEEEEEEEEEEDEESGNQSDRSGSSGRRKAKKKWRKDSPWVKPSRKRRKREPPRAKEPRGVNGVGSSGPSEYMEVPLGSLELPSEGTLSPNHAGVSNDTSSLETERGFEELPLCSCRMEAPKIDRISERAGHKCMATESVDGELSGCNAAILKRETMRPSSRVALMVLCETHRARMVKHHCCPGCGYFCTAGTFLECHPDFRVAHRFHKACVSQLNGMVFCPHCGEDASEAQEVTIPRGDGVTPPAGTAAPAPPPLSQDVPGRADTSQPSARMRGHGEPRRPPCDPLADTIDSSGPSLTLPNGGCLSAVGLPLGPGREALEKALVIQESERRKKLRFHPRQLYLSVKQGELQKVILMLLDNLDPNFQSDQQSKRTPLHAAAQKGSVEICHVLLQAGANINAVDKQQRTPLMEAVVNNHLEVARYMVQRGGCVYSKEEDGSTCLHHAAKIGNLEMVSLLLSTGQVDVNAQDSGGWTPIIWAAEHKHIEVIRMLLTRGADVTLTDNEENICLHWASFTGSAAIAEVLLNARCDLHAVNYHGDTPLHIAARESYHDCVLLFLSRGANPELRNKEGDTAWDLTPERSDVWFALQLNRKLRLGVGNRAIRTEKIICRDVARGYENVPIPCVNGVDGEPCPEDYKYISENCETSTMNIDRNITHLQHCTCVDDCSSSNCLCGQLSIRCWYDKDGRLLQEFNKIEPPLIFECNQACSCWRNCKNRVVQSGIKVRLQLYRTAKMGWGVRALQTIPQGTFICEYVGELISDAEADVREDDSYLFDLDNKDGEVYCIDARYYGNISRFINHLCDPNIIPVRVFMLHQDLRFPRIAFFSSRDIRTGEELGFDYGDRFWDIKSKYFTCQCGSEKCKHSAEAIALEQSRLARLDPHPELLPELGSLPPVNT

[2] = biological target: T2, Histone-lysine N-methyltransferase EHMT2 (Homo sapiens, UniProt Q96KQ7); test: as §1
T2 sequence (Q96KQ7 whole entry): T1 sequence (whole entry)

[3] = biological target: T3, Histone-lysine N-methyltransferase EHMT1 (Homo sapiens) (UniProt Q9H9B1); test: (§2) Inhibition of EHMT1 (unknown origin) preincubated for 5 mins followed by SAM and biotinylated H3K9 peptide addition measured after 120 mins by HTRF assay
T3 sequence (whole entry): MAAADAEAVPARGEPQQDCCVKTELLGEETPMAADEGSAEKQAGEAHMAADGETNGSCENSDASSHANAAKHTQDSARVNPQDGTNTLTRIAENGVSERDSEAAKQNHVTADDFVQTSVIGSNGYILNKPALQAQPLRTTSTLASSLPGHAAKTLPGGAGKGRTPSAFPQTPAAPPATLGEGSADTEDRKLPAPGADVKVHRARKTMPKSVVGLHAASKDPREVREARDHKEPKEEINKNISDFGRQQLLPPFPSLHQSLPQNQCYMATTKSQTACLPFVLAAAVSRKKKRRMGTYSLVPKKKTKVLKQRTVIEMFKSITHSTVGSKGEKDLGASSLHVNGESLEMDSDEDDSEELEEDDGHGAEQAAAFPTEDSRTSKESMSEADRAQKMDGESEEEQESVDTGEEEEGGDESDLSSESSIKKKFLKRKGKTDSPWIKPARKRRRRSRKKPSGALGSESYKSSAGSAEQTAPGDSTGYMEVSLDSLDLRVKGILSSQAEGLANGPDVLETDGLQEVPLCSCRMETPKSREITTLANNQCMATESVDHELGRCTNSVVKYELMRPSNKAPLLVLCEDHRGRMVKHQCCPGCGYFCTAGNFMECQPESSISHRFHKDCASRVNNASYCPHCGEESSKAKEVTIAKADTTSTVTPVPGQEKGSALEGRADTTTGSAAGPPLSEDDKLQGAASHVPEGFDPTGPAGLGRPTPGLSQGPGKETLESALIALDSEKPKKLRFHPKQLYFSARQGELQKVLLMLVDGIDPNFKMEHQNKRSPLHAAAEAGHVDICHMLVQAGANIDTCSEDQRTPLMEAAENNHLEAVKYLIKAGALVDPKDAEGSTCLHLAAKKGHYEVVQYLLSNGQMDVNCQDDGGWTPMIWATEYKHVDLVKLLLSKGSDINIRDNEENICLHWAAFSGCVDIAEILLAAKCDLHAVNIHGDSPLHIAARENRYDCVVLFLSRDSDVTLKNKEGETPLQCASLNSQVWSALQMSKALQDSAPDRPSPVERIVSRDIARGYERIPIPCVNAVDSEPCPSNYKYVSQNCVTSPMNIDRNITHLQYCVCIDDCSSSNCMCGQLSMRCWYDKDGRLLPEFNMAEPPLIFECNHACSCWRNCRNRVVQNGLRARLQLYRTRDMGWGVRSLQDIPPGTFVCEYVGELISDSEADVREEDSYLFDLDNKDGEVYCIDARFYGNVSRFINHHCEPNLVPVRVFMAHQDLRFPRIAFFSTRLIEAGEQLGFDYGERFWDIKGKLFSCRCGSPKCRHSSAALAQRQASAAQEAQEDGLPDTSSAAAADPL
How it was run: (§3)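 Final 0.4 nM enzyme, 150 nM biotinylated H3(1-21)K9 peptide, 6 μM SAM, pH 8.8 Tris buffer, 1% DMSO. Eu-antibody/SA-XL665 HTRF read at 665/620 nm. Mean±SEM of 3-4 independent experiments in triplicate.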

[4] = biological target: Protein arginine N-methyltransferase 1 (Homo sapiens) (UniProt Q99873); test: Inhibition of PRMT1 (unknown origin) at 400 uM preincubated for 5 mins followed by SAM and H4 (1 to 25 residues) peptide addition measured after 1 hr by HTRF assay relative to control
[5] = biological target: T1, Histone-lysine N-methyltransferase EHMT2 (Homo sapiens); test: Inhibition of EHMT2 (unknown origin) at 400 uM preincubated for 15 mins followed by SAM and biotinylated H3K9 peptide addition measured after 30 mins by TR-FRET assay relative to control
How it was run: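 Single-point EHMT2 screen at 400 μM, 1% DMSO. Final 0.6 nM EHMT2, 0.5 µM biotinylated H3(1-21)K9 peptide, 3 µM SAM in 50 mM Tris-HCl pH 9.0, 50 mM NaCl, 1 mM DTT, 0.01% Tween-20. Detection 60 min with final 2 nM Eu-antibody, 50 nM ULight-streptavidin, 0.0001% poly-L-lysine. TR-FRET read at 665/620 nm.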

[6] = biological target: T3, Histone-lysine N-methyltransferase EHMT1 (Homo sapiens); test: Inhibition of EHMT1 (unknown origin) at 200 uM preincubated for 5 mins followed by SAM and biotinylated H3K9 peptide addition measured after 120 mins by HTRF assay relative to control
How it was run: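 Final EHMT1 0.4 nM, biotinylated unmethylated H3(1-21)K9 peptide 150 nM, SAM 6 μM in 50 mM Tris-HCl pH 8.8, 50 mM NaCl, 1 mM DTT, 0.01% Tween-20; samples at 200 μM, 1% DMSO final. Detection by Eu-antibody plus streptavidin-XL665, 60 min. HTRF read: excitation 320 or 340 nm, emission 665/620 nm.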

HL-60 = test: Antiproliferative activity against human HL60 cells at 200 uM after 72 hrs by CCK8 assay relative to control; type: functional; settings: HL-60, 72 h
MDA-MB-231 = test: Antiproliferative activity against human MDA-MB-231 cells at 200 uM after 72 hrs by sulforhodamine B assay relative to control; type: functional; settings: MDA-MB-231, 72 h
[7] = biological target: T4, Histone-lysine N-methyltransferase EHMT1 (Homo sapiens, UniProt Q9H9B1); test: as §2; how it was run: as §3
T4 sequence (Q9H9B1 whole entry): T3 sequence (whole entry)

[8] = biological target: T4, Histone-lysine N-methyltransferase EHMT1; test: Inhibition of EHMT1 (unknown origin)

Protein arginine N-methyltransferase 1 (Homo sapiens), sequence (Q99873 whole entry, looked up, the tested form may be a part): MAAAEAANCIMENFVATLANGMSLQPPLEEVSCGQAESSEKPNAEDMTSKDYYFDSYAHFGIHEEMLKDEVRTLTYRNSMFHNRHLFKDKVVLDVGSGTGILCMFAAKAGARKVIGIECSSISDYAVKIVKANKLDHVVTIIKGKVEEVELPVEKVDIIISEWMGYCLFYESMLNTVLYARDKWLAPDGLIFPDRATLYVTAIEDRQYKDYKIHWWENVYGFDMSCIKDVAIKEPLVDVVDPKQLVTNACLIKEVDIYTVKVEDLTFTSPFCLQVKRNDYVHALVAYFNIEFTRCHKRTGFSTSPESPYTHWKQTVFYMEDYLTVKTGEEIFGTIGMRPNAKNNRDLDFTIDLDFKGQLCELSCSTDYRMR

| Structure (SMILES) | inhibition [1] | IC50 [2] [µM] | inhibition [3] | inhibition [4] | inhibition [5] [%] | inhibition [6] | inhibition at 200 µM (HL-60) [%] | inhibition at 200 µM (MDA-MB-231) [%] | IC50 ([7]; read-out: IC50) [µM] | IC50 [8] [µM] | IC50 [7] |
| --- | --- | --- | --- | --- | --- | --- | --- | --- | --- | --- | --- |
| Nc1ncnc2c1ncn2[C@@H]1O[C@H](C[C@H](N)CC2CC2)[C@@H](O)[C@H]1O | Dose-dependent effect | 67.2 | Dose-dependent effect | 20% | 65.7 | 52.2% | – | – | – | – | – |
| COc1cc2nc(N3CCCN(C)CC3)nc(NC3CCN(Cc4ccccc4)CC3)c2cc1OC | – | – | – | – | – | – | 81.8 | 87.2 | – | – | – |
| CCN(CC1CCCCC1)C[C@H]1O[C@@H](n2cnc3c(N)ncnc32)[C@H](O)[C@@H]1O | Dose-dependent effect | – | Dose-dependent effect | – | 39.1 | 24.1% | – | – | – | – | – |
| Nc1ncnc2c1ncn2[C@@H]1O[C@H](C[C@H](N)CCC2CCCCC2)[C@@H](O)[C@H]1O | Dose-dependent effect | – | Dose-dependent effect | – | 47.8 | 46.3% | – | – | – | – | – |
| Nc1ncnc2c1ncn2[C@@H]1O[C@H](C[C@H](N)CC2CCC2)[C@@H](O)[C@H]1O | Dose-dependent effect | – | Dose-dependent effect | – | 44 | 53.2% | – | – | 115 | – | – |
| Nc1ncnc2c1ncn2[C@@H]1O[C@H](C[C@@H](N)CCC2CCCCC2)[C@@H](O)[C@H]1O | Dose-dependent effect | – | Dose-dependent effect | – | 42.7 | 40.9% | – | – | – | – | – |
| Nc1ncnc2c1ncn2[C@@H]1O[C@H](C[C@@H](N)CC[C@H](N)C(=O)O)[C@@H](O)[C@H]1O [SINEFUNGIN] | Dose-dependent effect | – | Dose-dependent effect | – | 79.5 | 100% | 41 | 42.8 | 28.4 | 0.1 to 20 | – |
| CCCN(CC1CCCCC1)C[C@H]1O[C@@H](n2cnc3c(N)ncnc32)[C@H](O)[C@@H]1O | Dose-dependent effect | – | Dose-dependent effect | – | 19.8 | inactive | – | – | – | – | Not Active |
| CN(CC1CCCCC1)C[C@H]1O[C@@H](n2cnc3c(N)ncnc32)[C@H](O)[C@@H]1O | Dose-dependent effect | – | Dose-dependent effect | – | 31.9 | inactive | – | – | – | – | Not Active |
| Nc1ncnc2c1ncn2[C@@H]1O[C@H](C[C@@H](N)CC2CCC2)[C@@H](O)[C@H]1O | Dose-dependent effect | 169 | Dose-dependent effect | inactive | 58.9 | 69.7% | – | – | 47.7 | – | – |
| Nc1ncnc2c1ncn2[C@@H]1O[C@H](C[C@@H](N)CC2CC2)[C@@H](O)[C@H]1O | Dose-dependent effect | 39.6 | Dose-dependent effect | inactive | 77.6 | 88.9% | 37.9 to 38.4 | 41.4 | 21.8 | – | – |
| Nc1ncnc2c1ncn2[C@@H]1O[C@H](C[C@@H](N)CC2CCCCC2)[C@@H](O)[C@H]1O | Dose-dependent effect | – | Dose-dependent effect | inactive | 43.7 | 72.7% | – | – | 204 | – | – |
| Nc1ncnc2c1ncn2[C@@H]1O[C@H](C[C@@H](N)CC2CCCC2)[C@@H](O)[C@H]1O | Dose-dependent effect | 191 | Dose-dependent effect | inactive | 55.3 | 75.7% | – | – | 95.1 | – | – |
| Nc1ncnc2c1ncn2[C@@H]1O[C@H](C[C@H](N)CC2CCCC2)[C@@H](O)[C@H]1O | Dose-dependent effect | – | Dose-dependent effect | – | 43.6 | 12.5% | – | – | – | – | – |
| Nc1ncnc2c1ncn2[C@@H]1O[C@H](C[C@H](N)CC2CCCCC2)[C@@H](O)[C@H]1O | Dose-dependent effect | – | Dose-dependent effect | inactive | 45.3 | 58.1% | – | – | 146 | – | – |
